Measured values published in ChEMBL document CHEMBL3112577, “Discovery of novel chiral diazepines as bombesin receptor subtype-3 (BRS-3) agonists with low brain penetration” (Bioorg Med Chem Lett, 2014).
Converted amounts (≈) assume the structure as drawn.

Key:
[1] = biological target: T1, Bombesin receptor subtype-3 (Mus musculus, UniProt O54798); test: Agonist activity at mouse BRS-3 expressed in CHOK1 cells after 1 hr by HTRF assay; type: cell-based, CHO-K1
T1 sequence (O54798 whole entry): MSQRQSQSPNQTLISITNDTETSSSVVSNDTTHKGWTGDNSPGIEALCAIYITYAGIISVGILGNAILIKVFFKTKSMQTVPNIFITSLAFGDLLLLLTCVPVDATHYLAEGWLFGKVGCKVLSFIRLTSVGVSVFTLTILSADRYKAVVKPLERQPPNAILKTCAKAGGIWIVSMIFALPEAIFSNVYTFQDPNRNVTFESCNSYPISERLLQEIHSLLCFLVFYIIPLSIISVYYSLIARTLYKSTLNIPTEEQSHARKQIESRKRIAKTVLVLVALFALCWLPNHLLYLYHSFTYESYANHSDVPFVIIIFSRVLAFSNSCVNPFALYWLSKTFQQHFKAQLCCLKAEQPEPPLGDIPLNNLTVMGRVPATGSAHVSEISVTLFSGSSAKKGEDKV
Outline: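 CHO-K1 cells stably expressing mouse BRS-3 were plated at 200,000 cells/well and grown 24 h at 37 °C in CO₂. Compounds in HAM with 0.1% BSA plus 20 mM LiCl were added for 1 h at 37 °C. IP1 was detected by HTRF with d2-IP1 and cryptate anti-IP1 antibody after overnight at 4 °C in the dark, read as the 665/620 nm ratio and converted with on-plate IP1 standards. EC50 came from a nonlinear curve fit, averaged over at least 3 runs.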

[2] = biological target: T2, Bombesin receptor subtype-3 (Homo sapiens, UniProt P32247); test: Agonist activity at human BRS-3 expressed in CHOK1 cells after 1 hr by HTRF assay; type: cell-based, CHO-K1
T2 sequence (P32247 whole entry): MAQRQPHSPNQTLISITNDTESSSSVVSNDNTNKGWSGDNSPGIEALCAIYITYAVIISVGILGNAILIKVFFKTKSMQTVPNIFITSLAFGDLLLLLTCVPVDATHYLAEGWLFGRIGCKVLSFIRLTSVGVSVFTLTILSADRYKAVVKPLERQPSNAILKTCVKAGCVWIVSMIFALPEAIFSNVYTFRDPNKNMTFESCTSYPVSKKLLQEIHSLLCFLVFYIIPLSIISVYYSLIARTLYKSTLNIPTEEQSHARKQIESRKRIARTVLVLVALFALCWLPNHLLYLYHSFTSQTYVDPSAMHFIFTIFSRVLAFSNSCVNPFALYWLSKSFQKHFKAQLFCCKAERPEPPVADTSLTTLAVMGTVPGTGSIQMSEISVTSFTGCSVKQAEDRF

[3] = Octanol-phosphate buffered saline distribution coefficient, log D of the compound at pH 7.4; type: physicochemical
Outline: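 LogD was measured as partitioning between 1-octanol and phosphate-buffered saline at pH 7.4.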

[4] = Fraction unbound in mouse plasma; type: ADME, cell-free
[5] = Half life in mouse at 10 mg/kg, po; type: ADME, organism-based; set-up: dose 10 mg/kg, route oral; settings: in vivo
Outline: (§1)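 Two mice per compound given 10 mg/kg orally in DMA/PG/(20%HPbCD/saline) 10/10/80; values are the average of the 2 mice.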

[6] = Solubility of the compound in JP2; type: physicochemical
[7] = Solubility of the compound in JP1; type: physicochemical
[8] = Cmax in mouse at 10 mg/kg, po; type: ADME, organism-based; set-up: dose 10 mg/kg, route oral; settings: in vivo; outline: as §1
[9] = Ratio of drug level in brain to plasma of mouse at 30 mg/kg, po after 2.5 hrs; type: ADME, organism-based; set-up: dose 30 mg/kg, route oral
Outline: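 Mice given a single oral dose of 30 mg/kg. Brain and plasma concentrations were measured 2.5 h after dosing, and Kp brain was taken as the brain-to-plasma concentration ratio.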

[10] = AUC in mouse at 10 mg/kg, po; type: ADME, organism-based; set-up: dose 10 mg/kg, route oral; settings: plasma; outline: as §1
[11] = Metabolic stability in mouse liver microsomes assessed as compound remaining after 0.5 hrs; type: ADME, Microsome; settings: read-out: Stability
Outline: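 Compound was incubated 0.5 h with mouse liver microsomes and the percentage of parent remaining was reported.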

Row | EC50 [1] [nM] | EC50 [2] [nM] | logD [3] | Compound | also measured
1 | 244 | 254 | 3.2 | O=C(Cc1cccc(Oc2ccccn2)c1)N1CCNc2nc(C(F)(F)F)ccc2C1 | –
2 | 8.7 | 8.1 | 4.4 | O=C(Cc1cccc(OC2CCCCC2)c1)N1CCNc2nc(C(F)(F)F)ccc2C1 | –
3 | 3.5 | 6.9 | 4.5 | O=C(Cc1cccc(Oc2ccccc2F)c1)N1CCNc2nc(C(F)(F)F)ccc2C1 | –
4 | 19 | 12 | 4.1 | O=C(Cc1cccc(Oc2ccccc2)c1)N1CCNc2nc(C(F)(F)F)ccc2C1CO (stereo not given) | –
5 | 1380 | 4380 | – | O=C(Nc1cccc(Oc2ccccc2)c1)N1CCNc2nc(C(F)(F)F)ccc2C1 | –
6 | 12.2 | 8.5 | 4.5 | O=C(Cc1cccc(Oc2ccccc2)c1)N1CCNc2nc(C(F)(F)F)ccc2C1 | fraction unbound [4]: 0.0067; half-life [5]: 0.82 h; solubility [6]: 5.1 µg/mL (≈ 11.9 µM); solubility [7]: 11 µg/mL (≈ 25.7 µM); Cmax [8]: 60 ng/mL; Kp at 2.5 h [9]: 0.72; AUC [10]: 41 ng·h/mL; remaining at 0.5 h [11]: 0.7%
7 | 11 | 11 | – | O=C(Cc1cccc(Oc2ccccc2)c1)N1CCNc2nc(C(F)(F)F)ccc2C1CCO (stereo not given) | –
8 | 15 | 13 | 1.2 | O=C(O)CC1c2ccc(C(F)(F)F)nc2NCCN1C(=O)Cc1cccc(Oc2ccccc2)c1 (stereo not given) | –
9 | 569 | 381 | – | CC(C)Oc1cccc(CC(=O)N2CCNc3nc(C(F)(F)F)ccc3C2)c1 | –
10 | 1780 | 2040 | – | COc1cccc(CC(=O)N2CCNc3nc(C(F)(F)F)ccc3C2)c1 | –
11 | 256 | 916 | – | CC(=O)N1Cc2ccccc2N(Cc2ccccc2)CC1C(C)C (stereo not given) | –
12 | 22 | 1.4 | – | CC(C)(O)c1nc(-c2cccc3c2N(S(=O)(=O)c2ccc(OC(F)(F)F)cc2)Cc2ccc(C(F)(F)F)nc2N3)no1 | –
13 | > 10000 | 368 | – | O=C(Cc1ccc(Oc2ccccc2)cc1)N1Cc2ccc(C(F)(F)F)nc2Nc2ccccc21 | –
14 | 121 | 199 | – | CC(C)(C)COc1cccc(CC(=O)N2CCNc3nc(C(F)(F)F)ccc3C2)c1 | –
15 | 2.7 | 1.7 | 1.2 | O=C(O)C[C@@H]1c2ccc(C(F)(F)F)nc2NCCN1C(=O)Cc1cccc(Oc2ccc(F)cc2)c1 | –
16 | 8.7 | 6.8 | 4.8 | O=C(Cc1cccc(Oc2cccc(F)c2)c1)N1CCNc2nc(C(F)(F)F)ccc2C1 | –
17 | 2260 | 1560 | – | O=C(O)C1c2ccc(C(F)(F)F)nc2NCCN1C(=O)Cc1cccc(Oc2ccccc2)c1 (stereo not given) | –

Row | EC50 [1] [nM] | EC50 [2] [nM] | logD [3] | Compound | also measured
18 | 2.8 | 9.5 | 3.6 | Cc1ccc(Oc2cccc(CC(=O)N3CCNc4nc(C(F)(F)F)ccc4C3)c2)cn1 | –
19 | 2.7 | 3.6 | 4.6 | O=C(Cc1cccc(Oc2ccc(F)cc2)c1)N1CCNc2nc(C(F)(F)F)ccc2C1 | –
20 | 3120 | 2070 | 1.2 | O=C(O)C[C@H]1c2ccc(C(F)(F)F)nc2NCCN1C(=O)Cc1cccc(Oc2ccccc2)c1 | –
21 | 106 | 156 | 3.2 | O=C(Cc1cccc(Oc2cccnc2)c1)N1CCNc2nc(C(F)(F)F)ccc2C1 | –
22 | 3.4 | 1.6 | 1.2 | O=C(O)C[C@@H]1c2ccc(C(F)(F)F)nc2NCCN1C(=O)Cc1cccc(Oc2ccccc2)c1 | –
23 | 62 | 17 | 0.9 | CC(C)COc1cccc(CC(=O)N2CCNc3nc(C(F)(F)F)ccc3[C@H]2CC(=O)O)c1 | fraction unbound [4]: 0.033; half-life [5]: 3.7 h; solubility [6]: 810 µg/mL (≈ 1740 µM); solubility [7]: 40 µg/mL (≈ 85.9 µM); Cmax [8]: 360 ng/mL; Kp at 2.5 h [9]: 0.043; AUC [10]: 390 ng·h/mL; remaining at 0.5 h [11]: 70%
24 | 46 | 25 | – | O=C(Cc1cccc(Oc2ccccc2)c1)N1Cc2ccc(C(F)(F)F)nc2Nc2ccccc21 | –
25 | 100 | 41 | – | O=C(Cc1cccc(OC2CCCC2)c1)N1CCNc2nc(C(F)(F)F)ccc2C1 | –
26 | 34 | 131 | – | CC(C)C1CN(Cc2ccccc2)c2ccccc2CN1C(=O)Nc1cccc(N2CCOCC2)c1 (stereo not given) | –
27 | 621 | 977 | 3.3 | O=C(Cc1cccc(Oc2ccncc2)c1)N1CCNc2nc(C(F)(F)F)ccc2C1 | –
28 | 3.5 | 1.7 | 0.3 | Cc1ccc(Oc2cccc(CC(=O)N3CCNc4nc(C(F)(F)F)ccc4[C@H]3CC(=O)O)c2)cn1 | fraction unbound [4]: 0.046; half-life [5]: 2.6 h; solubility [6]: 950 µg/mL (≈ 1900 µM); solubility [7]: 960 µg/mL (≈ 1920 µM); Cmax [8]: 90 ng/mL; Kp at 2.5 h [9]: 0.002; AUC [10]: 200 ng·h/mL; remaining at 0.5 h [11]: 94%
29 | 1210 | 2050 | – | CCOc1cccc(CC(=O)N2CCNc3nc(C(F)(F)F)ccc3C2)c1 | –
30 | 227 | 48 | – | CC(C)(C)c1ccc(CC(=O)N2Cc3ccc(C(F)(F)F)nc3Nc3ccccc32)cc1 | –
31 | 62 | 70 | 4.3 | CC(C)COc1cccc(CC(=O)N2CCNc3nc(C(F)(F)F)ccc3C2)c1 | –
32 | 52 | 59 | – | CCCCOc1cccc(CC(=O)N2CCNc3nc(C(F)(F)F)ccc3C2)c1 | –
33 | 1 | 1.3 | > 4.8 | Cc1ccc(Oc2cccc(CC(=O)N3CCNc4nc(C(F)(F)F)ccc4C3)c2)cc1 | –

Row | Compound | EC50 [1] [nM] | EC50 [2] [nM] | logD [3] | also measured
34 | CC(C)(C)c1ccc(C(=O)N2Cc3ccc(C(F)(F)F)nc3Nc3ccccc32)cc1 | > 10000 | > 10000 | – | –
